Reference: ChEMBL document CHEMBL1156138, “Identification of novel agonists of the integrin CD11b/CD18” (Bioorg Med Chem Lett, 2009)

Molecular target: Integrin alpha-M/beta-2 (Homo sapiens, UniProt P05107+P11215)
Sequence (P05107 23-769 limits assumed, other chains not shown): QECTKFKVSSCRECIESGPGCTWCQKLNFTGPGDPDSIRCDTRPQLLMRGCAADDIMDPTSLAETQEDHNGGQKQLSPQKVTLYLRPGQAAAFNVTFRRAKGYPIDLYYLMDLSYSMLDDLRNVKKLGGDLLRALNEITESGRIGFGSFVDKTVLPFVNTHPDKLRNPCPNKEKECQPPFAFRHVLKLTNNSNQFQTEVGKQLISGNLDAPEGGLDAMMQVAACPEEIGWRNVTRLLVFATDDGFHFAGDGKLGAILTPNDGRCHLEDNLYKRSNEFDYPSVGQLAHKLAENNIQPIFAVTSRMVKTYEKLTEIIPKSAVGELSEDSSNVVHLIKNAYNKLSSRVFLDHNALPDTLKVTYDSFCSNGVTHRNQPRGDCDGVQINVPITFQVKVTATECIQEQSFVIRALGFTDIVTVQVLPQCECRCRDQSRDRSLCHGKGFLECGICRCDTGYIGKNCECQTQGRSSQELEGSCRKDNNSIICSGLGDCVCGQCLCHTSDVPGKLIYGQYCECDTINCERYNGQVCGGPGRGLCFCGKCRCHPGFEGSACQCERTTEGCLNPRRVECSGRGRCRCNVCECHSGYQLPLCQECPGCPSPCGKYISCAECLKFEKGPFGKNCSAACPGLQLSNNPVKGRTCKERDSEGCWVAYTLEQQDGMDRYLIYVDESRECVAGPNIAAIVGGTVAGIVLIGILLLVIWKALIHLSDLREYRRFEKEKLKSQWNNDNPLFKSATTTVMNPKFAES
Test: Agonist activity at CD11b/CD18 expressed in K562 cells assessed as increase in cell adhesion to fibrinogen
Type: functional, cell-based
Conditions: k562; call rule not given here
Procedure, shortened: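 K562 cells stably transfected with wild-type CD11b/CD18 were tested for compound-induced adhesion to immobilized fibrinogen. The assay was a no-wash cell-adhesion format in TBS containing 1 mM each Ca2+ and Mg2+. Compounds were tested over a range of concentrations. EC50 was taken as the concentration giving a 50% increase in cell adhesion.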
In the case of `CCCN1C(=O)S/C(=C\c2ccc(-c3ccc(Cl)cc3Cl)o2)C1=O`, the EC50 is reported as “Not Active”. For `Cc1ccc(/C=C2\SC(=O)N(C)C2=O)o1`, the EC50 was “Not Active”. With `CCOC(=O)CN1C(=O)S/C(=C\c2ccc(-c3ccc(C(=O)O)cc3C)o2)C1=O` the EC50 was “Not Active”. With `COC(=O)CN1C(=O)S/C(=C\c2ccc(-c3ccc(C(=O)O)cc3)o2)C1=O` the EC50 was “Not Active”. In the case of `COC(=O)CN1C(=O)S/C(=C\c2ccc(Sc3ccccc3)o2)C1=O`, the EC50 is reported as “Not Active”. For `O=C(CN1C(=O)S/C(=C\c2ccc(-c3ccc(Cl)cc3Cl)o2)C1=O)Nc1ccccc1F`, the EC50 was “Not Active”. With `NS(=O)(=O)c1ccc(N2C(=O)S/C(=C\c3ccc(Cc4ccccc4)o3)C2=O)cc1` the EC50 was “Not Active”. With `CCOC(=O)CN1C(=O)S/C(=C\c2ccc(N3CCOCC3)o2)C1=O` the EC50 was “Not Active”. For `COC(=O)C(C)N1C(=O)S/C(=C\c2ccc(-c3ccc(Cl)cc3Cl)o2)C1=O` (configuration not stated), the EC50 was “Not Active”.

Same assay, conditions: read-out: EC50
In the case of `CCOC(=O)CN1C(=O)S/C(=C\c2ccc(N3CCCC3)o2)C1=O`, the EC50 is reported as 23.2 µM. Compound `CCOC(=O)CN1C(=O)S/C(=C\c2ccc(-c3cc(C(=O)O)ccc3Cl)o2)C1=O` has an EC50 of 40.9 µM. `O=C1S/C(=C\c2ccc(-c3ccc(Cl)cc3Cl)o2)C(=O)N1c1ccccc1` showed an EC50 greater than 50 µM. Work on `CCOC(=O)CN1C(=O)S/C(=C\c2ccc(-c3ccc(Cl)cc3Cl)o2)C1=O` yielded an EC50 of 13.6 µM. Compound `CCOC(=O)CN1C(=O)S/C(=C\c2ccc(-c3ccc(C)cc3Br)o2)C1=O` has an EC50 of 18.6 µM. `CCOC(=O)CN1C(=O)S/C(=C\c2ccc(-c3ccc(Cl)c(C(=O)O)c3)o2)C1=O` gave an EC50 greater than 50 µM. Work on `Cc1ccc(C(=O)CN2C(=O)S/C(=C\c3ccc(-c4ccc(Cl)cc4)o3)C2=O)cc1` yielded an EC50 greater than 50 µM. `Cc1cccc(NC(=O)CN2C(=O)/C(=C/c3ccc(Cc4ccco4)o3)SC2=S)c1` gave an EC50 of 18 µM. For `O=C(CN1C(=O)S/C(=C\c2ccc(-c3ccc(Cl)cc3Cl)o2)C1=O)c1ccccc1`, the EC50 was 35.6 µM. Compound `Cc1cccc(NC(=O)CN2C(=O)S/C(=C\c3ccc(-c4ccccc4)o3)C2=O)c1` has an EC50 of 22.3 µM. Compound `CCOC(=O)CN1C(=O)S/C(=C\c2ccc(-c3ccccc3)o2)C1=O` has an EC50 of 10.5 µM. With `CCOC(=O)CN1C(=O)S/C(=C\c2ccc(-c3ccc(Br)cc3)o2)C1=O` the EC50 was 40.4 µM.

System: not listed separately
Test: Selectivity ratio for CD11b/CD18 over CD11a/CD18
Conditions: not given
`CCOC(=O)CN1C(=O)S/C(=C\c2ccc(-c3ccc(Cl)cc3Cl)o2)C1=O` gave a Ratio of 2.
